What was measured:
Type in all cases: functional
[1] = species: Cavia porcellus; assay: Open epicutaneous test for sensitization in presence of lactone 8 (pretreated with bihapten 1) as sensitizer on guinea pigs as number of positive animals responded
Method in brief: (§1)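 Female Himalayan spotted guinea pigs (300–500 g) sensitized with three intradermal nuchal injections (0.1 mL) on alternate days of the hapten (2.5% w/v) emulsified 1:1 in Freund's complete adjuvant/saline. Elicitation by open epicutaneous test with the hapten at 2% w/v in 4:1 acetone/olive oil. Eight animals per group, with FCA-treated controls. Average skin reaction is the sum of test scores divided by the number of animals tested.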

[2] = species: Cavia porcellus; assay: Open cutaneous test for sensitization in presence of lactone 8 as sensitizer on guinea pigs with skin intensity test scale (erythema plus swelling going well beyond); Value indicates number of animals; method in brief: as §1
[3] = species: Cavia porcellus; assay: Open epicutaneous test for sensitization in presence of bihapten 1 as sensitizer on guinea pigs with skin intensity test scale (no reaction); Value indicates number of animals; method in brief: as §1
[4] = species: Cavia porcellus; assay: Open epicutaneous test for sensitization as average skin reaction in presence of lactone 8 as sensitizer on guinea pigs; Value indicates number of animals; method in brief: as §1
[5] = species: Cavia porcellus; assay: Open epicutaneous test for sensitization in presence of bihapten 1 as sensitizer on guinea pigs as number of positive animals responded; method in brief: as §1
[6] = species: Cavia porcellus; assay: Open epicutaneous test for sensitization as average skin reaction in presence of lactone 8 (pretreated with bihapten 1) as sensitizer on guinea pigs; Value indicates number of animals; method in brief: as §1
[7] = species: Cavia porcellus; assay: Open cutaneous test for sensitization in presence of lactone 8 as sensitizer on guinea pigs with skin intensity test scale (slight erythema not covering the whole test area); Value indicates number of animals; method in brief: as §1
[8] = species: Cavia porcellus; assay: Open epicutaneous test for sensitization in presence of bihapten 1 as sensitizer on guinea pigs with skin intensity test scale (erythema plus swelling going well beyond); Value indicates number of animals; method in brief: as §1
[9] = species: Cavia porcellus; assay: Open cutaneous test for sensitization in presence of lactone 8 as sensitizer on guinea pigs with skin intensity test scale (definite erythema covering the whole test area); Value indicates number of animals; method in brief: as §1
[10] = species: Cavia porcellus; assay: Open epicutaneous test for sensitization in presence of lactone 8 as sensitizer on guinea pigs as number of positive animals responded; method in brief: as §1
[11] = species: Cavia porcellus; assay: Open epicutaneous test for sensitization in presence of lactone 8 (pretreated with bihapten 1) as sensitizer on guinea pigs with skin intensity test scale (erythema plus swelling going well beyond); Value indicates number of animals; method in brief: as §1
[12] = species: Cavia porcellus; assay: Open epicutaneous test for sensitization in presence of bihapten 1 as sensitizer on guinea pigs with skin intensity test scale (definite erythema covering the whole test area); Value indicates number of animals; method in brief: as §1
[13] = species: Cavia porcellus; assay: Open epicutaneous test for sensitization in presence of lactone 8 (pretreated with bihapten 1) as sensitizer on guinea pigs with skin intensity test scale (definite erythema covering the whole test area); Value indicates number of animals; method in brief: as §1
[14] = species: Cavia porcellus; assay: Open epicutaneous test for sensitization in presence of lactone 8 (pretreated with bihapten 1) as sensitizer on guinea pigs with skin intensity test scale (no reaction); Value indicates number of animals; method in brief: as §1
[15] = species: Cavia porcellus; assay: Open epicutaneous test for sensitization in presence of bihapten 1 as sensitizer on guinea pigs with skin intensity test scale (slight erythema not covering the whole test area); Value indicates number of animals; method in brief: as §1
[16] = species: Cavia porcellus; assay: Open cutaneous test for sensitization in presence of lactone 8 as sensitizer on guinea pigs with skin intensity test scale (erythema plus swelling of the test area); Value indicates number of animals; method in brief: as §1
[17] = species: Cavia porcellus; assay: Open epicutaneous test for sensitization in presence of lactone 8 (pretreated with bihapten 1) as sensitizer on guinea pigs with skin intensity test scale (slight erythema not covering the whole test area); Value indicates number of animals; method in brief: as §1
[18] = species: Cavia porcellus; assay: Open epicutaneous test for sensitization in presence of lactone 8 (pretreated with bihapten 1) as sensitizer on guinea pigs with skin intensity test scale (erythema plus swelling of the test area); Value indicates number of animals; method in brief: as §1
[19] = species: Cavia porcellus; assay: Open epicutaneous test for sensitization as average skin reaction in presence of bihapten 1 as sensitizer on guinea pigs; Value indicates number of animals; method in brief: as §1
[20] = species: Cavia porcellus; assay: Open epicutaneous test for sensitization in presence of bihapten 1 as sensitizer on guinea pigs with skin intensity test scale (erythema plus swelling of the test area); Value indicates number of animals; method in brief: as §1
[21] = species: Cavia porcellus; assay: Open cutaneous test for sensitization in presence of lactone 8 as sensitizer on guinea pigs with skin intensity test scale (no reaction); Value indicates number of animals; method in brief: as §1
[22] = species: Cavia porcellus; assay: Open epicutaneous test for sensitization in presence of lactone 8 (pretreated with bihapten 1)as sensitizer on guinea pigs with skin intensity test scale (erythema plus swelling of the test area); method in brief: as §1
[23] = species: Cavia porcellus; assay: Open cutaneous test for sensitization in presence of lactone 8 (pretreated with bihapten 1)as sensitizer on guinea pigs with skin intensity test scale (slight erythema not covering the whole test area); Value indicates number of animals; method in brief: as §1
[24] = species: Cavia porcellus; assay: Open epicutaneous test for sensitization in presence of lactone 8 as sensitizer on guinea pigs with skin intensity test scale (erythema plus swelling of the test area); Value indicates number of animals; method in brief: as §1
[25] = species: Cavia porcellus; assay: Open epicutaneous test for sensitization in presence of lactone 8 as sensitizer on guinea pigs with skin intensity test scale (definite erythema covering the whole test area); Value indicates number of animals; method in brief: as §1
[26] = species: Cavia porcellus; assay: Open epicutaneous test for sensitization in presence of lactone 8 (pretreated with bihapten 1)as sensitizer on guinea pigs with skin intensity test scale (no reaction); Value indicates number of animals; method in brief: as §1
[27] = species: Cavia porcellus; assay: Open epicutaneous test for sensitization in presence of lactone 8 as sensitizer on guinea pigs with skin intensity test scale (erythema plus swelling going well beyond); Value indicates number of animals; method in brief: as §1
[28] = species: Cavia porcellus; assay: Open epicutaneous test for sensitization in presence of lactone 8 (pretreated with bihapten 1)as sensitizer on guinea pigs with skin intensity test scale (definite erythema covering the whole test area); Value indicates number of animals; method in brief: as §1
[29] = species: Cavia porcellus; assay: Open epicutaneous test for sensitization in presence of lactone 8 (pretreated with bihapten 1)as sensitizer on guinea pigs with skin intensity test scale (erythema plus swelling going well beyond); Value indicates number of animals; method in brief: as §1
[30] = species: Cavia porcellus; assay: Open epicutaneous test for sensitization in presence of lactone 8 as sensitizer on guinea pigs with skin intensity test scale (no reaction); Value indicates number of animals; method in brief: as §1
[31] = species: Cavia porcellus; assay: Open epicutaneous test for sensitization in presence of lactone 8 as sensitizer on guinea pigs with skin intensity test scale (slight erythema not covering the whole test area); Value indicates number of animals; method in brief: as §1
[32] = species: Cavia porcellus; assay: Open epicutaneous test for sensitization in presence of bihapten 1 as sensitizer on guinea pigs with skin intensity test scale (erythema plus swelling going well beyond the); Value indicates number of animals; method in brief: as §1

With `C=C1CC(CCCCCCCCCc2cccc(OC)c2OC)OC1=O` (configuration not stated) the “No. of positive animals” value [1] was 8, the Skin reaction [2] was 8 and the Skin reaction [3] was 0. The “Average for skin reaction” value [4] was 3, the “No. of positive animals” value [5] was 0 and the “Average for skin reaction” value [6] was 0.6. For the same molecule, the Skin reaction [7] was 0, the Skin reaction [8] was 0 and the Skin reaction [9] was 0. The “No. of positive animals” value [10] was 8, the Skin reaction [11] was 0 and the Skin reaction [12] was 0. It also gave a Skin reaction [13] of 2, a Skin reaction [14] of 0 and a Skin reaction [15] of 0. It also gave a Skin reaction [16] of 0, a Skin reaction [17] of 6 and a Skin reaction [18] of 0. For the same molecule, the “Average for skin reaction” value [19] was 0, the Skin reaction [20] was 0 and the Skin reaction [21] was 0.

For `C=C1CC(CCCCCCCCCc2cccc(O)c2O)OC1=O` (configuration not stated), the “No. of positive animals” value [1] was 8, the Skin reaction [22] was 0 and the Skin reaction [3] was 0. For the same molecule, the “Average for skin reaction” value [4] was 1.6, the Skin reaction [23] was 0 and the “No. of positive animals” value [5] was 8. For the same molecule, the Skin reaction [24] was 5, the “Average for skin reaction” value [6] was 1 and the Skin reaction [25] was 3. The “No. of positive animals” value [10] was 8, the Skin reaction [12] was 8 and the Skin reaction [26] was 0. The Skin reaction [27] was 0, the Skin reaction [28] was 8 and the Skin reaction [15] was 0. The Skin reaction [29] was 0, the “Average for skin reaction” value [19] was 1 and the Skin reaction [30] was 0. The Skin reaction [31] was 0, the Skin reaction [32] was 0 and the Skin reaction [20] was 0.
